Results: ChEMBL document CHEMBL1921722, “In vitro and in vivo evaluation of select kahalalide F analogs with antitumor and antifungal activities” (Bioorg Med Chem, 2011)
Activity calls are given as the source filed them.

What was measured:
DU-145 [1] = assay: Cytotoxicity against human DU145 cells by sulforhodamine B assay; assay type: functional
In short: (§1)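 Run by the NCI Developmental Therapeutics Program on its 60-line human tumour cell panel using the standard procedure. Compounds went through a single-concentration prescreen first, and those active by NCI criteria went on to a five-concentration growth-inhibition test. GI50 is the concentration that cuts growth of treated cells to half that of untreated control cells.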

UACC-62 [2] = assay: Cytotoxicity against human UACC62 cells assessed as cell growth at 8 nM by sulforhodamine B assay relative to control; assay type: functional; conditions: read-out: Activity
OVCAR-8 = assay: Cytotoxicity against human OVCAR8 cells assessed as cell growth at 80 uM by sulforhodamine B assay relative to control; assay type: functional; conditions: read-out: Activity
A549 [3] = assay: Cytotoxicity against human A549 cells assessed as cell growth at 800 nM by sulforhodamine B assay relative to control; assay type: functional; conditions: read-out: Activity
In short: (§2)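 Run at NCI in the DTP 60-cell-line human tumor panel by standard procedure. Compounds were first screened at a single concentration, then tested at five tenfold-spaced concentrations. GI50 is the concentration reducing treated-cell growth to half that of untreated controls; TGI is the concentration completely halting growth.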

SNB-19 = assay: Cytotoxicity against human SNB19 cells assessed as cell growth at 80 uM by sulforhodamine B assay relative to control; assay type: functional; conditions: read-out: Activity
KM12 [4] = assay: Cytotoxicity against human KM12 cells assessed as cell growth at 80 nM by sulforhodamine B assay relative to control; assay type: functional; conditions: read-out: Activity
EKVX = assay: Cytotoxicity against human EKVX cells assessed as cell growth at 8 uM by sulforhodamine B assay relative to control; assay type: functional; conditions: read-out: Activity
UACC-62 [5] = assay: Cytotoxicity against human UACC62 cells assessed as cell growth at 80 nM by sulforhodamine B assay relative to control; assay type: functional; conditions: read-out: Activity
A498 = assay: Cytotoxicity against human A498 cells assessed as cell growth at 800 nM by sulforhodamine B assay relative to control; assay type: functional; conditions: read-out: Activity; in short: as §2
UO-31 = assay: Cytotoxicity against human UO31 cells by sulforhodamine B assay; assay type: functional
In short: (§3)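 NCI Developmental Therapeutics Program 60-cell-line human tumor panel screen, run at NCI. A single-concentration pre-screen was followed by a five-concentration dose-response in 10-fold steps. GI50 is the concentration that reduces growth of treated cells to half that of untreated control cells. TGI is the concentration that completely halts growth.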

DU-145 [6] = assay: Cytotoxicity against human DU145 cells assessed as cell growth at 8 uM by sulforhodamine B assay relative to control; assay type: functional; conditions: read-out: Activity; in short: as §2
RXF 393 [7] = assay: Cytotoxicity against human RXF393 cells by sulforhodamine B assay; assay type: functional; in short: as §3
Malme-3M = assay: Cytotoxicity against human MALME-3M cells assessed as cell growth at 80 nM by sulforhodamine B assay relative to control; assay type: functional; conditions: read-out: Activity
SW-620 [8] = assay: Antitumor activity against human SW620 cells xenografted in mouse assessed as tumor cell killing at 4.7 mg/kg, ip qd for 4 days by MTT assay; assay type: functional, organism-based; parameters: dose 4.7 mg/kg
In short: (§4)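 Hollow-fiber assay in mice. Tumor lines were grown in RPMI-1640 with 10% FBS and 2 mM glutamine. Cells at 2 × 10^6 cells/ml were loaded into 1 mm PVDF fibers (500,000 Da cutoff), heat-sealed at 2 cm and held 24–48 h at 37 °C, 5% CO2 before implantation. Compound was given IP. Fibers were collected the day after the fourth treatment for MTT (OD 540 nm, group means). A ≥50% cut in percent net growth versus vehicle counted as positive.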

IGROV-1 = assay: Cytotoxicity against human IGROV1 cells assessed as cell growth at 800 nM by sulforhodamine B assay relative to control; assay type: functional; conditions: read-out: Activity
HCC 2998 = assay: Cytotoxicity against human HCC2998 cells assessed as cell growth at 8 uM by sulforhodamine B assay relative to control; assay type: functional; conditions: read-out: Activity
U-251 [9] = assay: Cytotoxicity against human U251 cells assessed as cell growth at 8 nM by sulforhodamine B assay relative to control; assay type: functional; conditions: read-out: Activity
NCI-H23 = assay: Cytotoxicity against human NCI-H23 cells by sulforhodamine B assay; assay type: functional; in short: as §3
HT-29 [10] = assay: Cytotoxicity against human HT-29 cells assessed as cell growth at 8 uM by sulforhodamine B assay relative to control; assay type: functional; conditions: read-out: Activity
SK-MEL-2 [11] = assay: Cytotoxicity against human SK-MEL-2 cells assessed as cell growth at 8 uM by sulforhodamine B assay relative to control; assay type: functional; conditions: read-out: Activity
MDA-MB-231 = assay: Cytotoxicity against human MDA-MB-231 cells assessed as cell growth at 800 nM by sulforhodamine B assay relative to control; assay type: functional; conditions: read-out: Activity
KM12 [12] = assay: Cytotoxicity against human KM12 cells assessed as cell growth at 800 nM by sulforhodamine B assay relative to control; assay type: functional; conditions: read-out: Activity
LOX IMVI = assay: Cytotoxicity against human LOXIMVI cells by sulforhodamine B assay; assay type: functional; in short: as §3
U-251 [13] = assay: Cytotoxicity against human U251 cells assessed as cell growth at 80 nM by sulforhodamine B assay relative to control; assay type: functional; conditions: read-out: Activity
SK-MEL-28 = assay: Cytotoxicity against human SK-MEL-28 cells assessed as cell growth at 800 nM by sulforhodamine B assay relative to control; assay type: functional; conditions: read-out: Activity
SK-MEL-2 [14] = assay: Cytotoxicity against human SK-MEL-2 cells by sulforhodamine B assay; assay type: functional; in short: as §3
K562 = assay: Cytotoxicity against human K562 cells assessed as cell growth at 800 nM by sulforhodamine B assay relative to control; assay type: functional; conditions: read-out: Activity
A549 [15] = assay: Cytotoxicity against human A549 cells assessed as cell growth at 80 nM by sulforhodamine B assay relative to control; assay type: functional; conditions: read-out: Activity; in short: as §2
OVCAR-3 = assay: Antitumor activity against human OVCAR3 cells xenografted in mouse assessed as tumor cell killing at 4.7 mg/kg, ip qd for 4 days by MTT assay; assay type: functional, organism-based; parameters: dose 4.7 mg/kg; in short: as §4
HCT-15 = assay: Cytotoxicity against human HCT15 cells assessed as cell growth at 80 nM by sulforhodamine B assay relative to control; assay type: functional; conditions: read-out: Activity
HT-29 [16] = assay: Cytotoxicity against human HT-29 cells by sulforhodamine B assay; assay type: functional; in short: as §1
M14 = assay: Cytotoxicity against human M14 cells assessed as cell growth at 80 nM by sulforhodamine B assay relative to control; assay type: functional; conditions: read-out: Activity
SW-620 [17] = assay: Cytotoxicity against human SW620 cells assessed as cell growth at 80 uM by sulforhodamine B assay relative to control; assay type: functional; conditions: read-out: Activity
RXF 393 [18] = assay: Cytotoxicity against human RXF393 cells assessed as cell growth at 80 uM by sulforhodamine B assay relative to control; assay type: functional; conditions: read-out: Activity
MDA-MB-435 = assay: Cytotoxicity against human MDA-MB-435 cells assessed as cell growth at 8 uM by sulforhodamine B assay relative to control; assay type: functional; conditions: read-out: Activity
UACC-257 = assay: Cytotoxicity against human UACC257 cells assessed as cell growth at 800 nM by sulforhodamine B assay relative to control; assay type: functional; conditions: read-out: Activity
SR = assay: Cytotoxicity against human SR cells assessed as cell growth at 8 uM by sulforhodamine B assay relative to control; assay type: functional; conditions: read-out: Activity

Compound: C/C=C1\NC(=O)[C@H](Cc2ccccc2)NC(=O)[C@@H](C(C)C)NC(=O)[C@@H]([C@@H](C)CC)NC(=O)[C@H](NC(=O)[C@H](NC(=O)[C@H](CCCNCc2ccc(N3CCOCC3)cc2)NC(=O)[C@H]2CCCN2C(=O)[C@H](NC(=O)[C@@H](NC(=O)[C@@H](NC(=O)[C@H](NC(=O)CCCC(C)C)C(C)C)[C@@H](C)O)C(C)C)C(C)C)[C@@H](C)CC)[C@@H](C)OC(=O)[C@H](C(C)C)NC1=O
- LC50 (DU-145 [1]): 0.513 µM
- GI50 (DU-145 [1]; read-out: GI50): 0.128 µM
- TGI (DU-145 [1]; read-out: TGI): 0.257 µM
- GI50 (DU-145 [1]; read-out: pGI50 (converted)): 0.129 µM
- TGI (DU-145 [1]; read-out: pTGI (converted)): 0.257 µM
- growth at 0.008 µM (UACC-62 [2]): 102%
- growth at 80 µM (OVCAR-8): 28%
- growth at 0.8 µM (A549 [3]): -40%
- growth at 80 µM (SNB-19): -5%
- growth at 0.08 µM (KM12 [4]): 99%
- growth at 8 µM (EKVX): -76%
- growth at 0.08 µM (UACC-62 [5]): 103%
- growth at 0.8 µM (A498): 100%
- GI50 (UO-31): 1.38 µM
- TGI (UO-31; read-out: pTGI (converted)): 2.69 µM
- growth at 8 µM (DU-145 [6]): -96%
- GI50 (RXF 393 [7]): 1.58 µM
- LC50 (RXF 393 [7]): > 75.9 µM
- TGI (RXF 393 [7]; read-out: pTGI (converted)): 3.55 µM
- growth at 0.08 µM (Malme-3M): 112%
- Activity (SW-620 [8]): inactive
- growth at 0.8 µM (IGROV-1): 55%
- growth at 8 µM (HCC 2998): -81%
- growth at 0.008 µM (U-251 [9]): 94%
- GI50 (NCI-H23): 1.55 µM
- LC50 (NCI-H23): 6.31 µM
- TGI (NCI-H23; read-out: pTGI (converted)): 3.09 µM
- growth at 8 µM (HT-29 [10]): -68%
- growth at 8 µM (SK-MEL-2 [11]): -74%
- growth at 0.8 µM (MDA-MB-231): 86%
- growth at 0.8 µM (KM12 [12]): -15%
- GI50 (LOX IMVI): 3.16 µM
- LC50 (LOX IMVI): 57.5 µM
- TGI (LOX IMVI; read-out: pTGI (converted)): 13.5 µM
- growth at 0.08 µM (U-251 [13]): 103%
- growth at 0.8 µM (SK-MEL-28): 98%
- GI50 (SK-MEL-2 [14]): 1.51 µM
- TGI (SK-MEL-2 [14]; read-out: pTGI (converted)): 2.88 µM
- growth at 0.8 µM (K562): 102%
- growth at 0.08 µM (A549 [15]): 102%
- Activity (OVCAR-3): inactive
- growth at 0.08 µM (HCT-15): 107%
- GI50 (HT-29 [16]; read-out: GI50): 0.224 µM
- GI50 (HT-29 [16]; read-out: pGI50 (converted)): 0.224 µM
- growth at 0.08 µM (M14): 97%
- growth at 80 µM (SW-620 [17]): -13%
- growth at 80 µM (RXF 393 [18]): -27%
- growth at 8 µM (MDA-MB-435): -88%
- growth at 0.8 µM (UACC-257): 93%
- growth at 8 µM (SR): 15%
